# Bioassay records as filed in PubChem.
# RGS4 inh: RGS4 inhibitors, primary screen, cell-based, HEK293 M3R inducible RGS4, calcium flux. Fluo-4 calcium flux; stronger effect = higher value; triggered by carbachol at its EC20. B-score at 10 µM. hit rate 0.45% among 310,000;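 active = B-score, a plate-corrected calcium signal, over three deviations above library mean, with baseline fluorescence within five deviations of library mean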;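 also: RGS4 expression induced by doxycycline in cells with stable M3 receptor; B-score is computed from the integrated fluorescence ratio over baseline after carbachol; higher B-score means a larger calcium signal and so more RGS4 inhibition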
# Target sequence (P49798 whole entry, looked up): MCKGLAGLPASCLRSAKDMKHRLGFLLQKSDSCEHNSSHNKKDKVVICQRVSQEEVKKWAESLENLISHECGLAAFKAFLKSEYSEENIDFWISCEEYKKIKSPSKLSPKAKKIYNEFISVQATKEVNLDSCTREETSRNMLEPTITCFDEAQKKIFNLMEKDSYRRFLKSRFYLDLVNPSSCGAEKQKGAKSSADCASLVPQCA
# RGS4 pot: RGS4 potentiators or activators, primary screen, cell-based, HEK293 M3R inducible RGS4, calcium flux. carbachol calcium flux Fluo4; stronger effect = lower value. B-score at 10 µM. hit rate 0.92% among 310,000;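 active = B-score of the integrated calcium signal more than 4 SD below the library mean, with starting fluorescence not abnormally high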;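 also: negative B-score means reduced calcium response which marks RGS4 activation or potentiation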
#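 System – HEK293 FlpIn-TREx cells, stable M3R, doxycycline-inducible RGS4 · Reagent – ECmax carbachol challenge · Times – compound preincubation 20 min at room temperature before agonist · Technique – Fluo4 fluorescence kinetic imaging of calcium · Measure – B score of integrated Fluo4 ratio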
# MrgX1 agonist: agonists of human MrgX1 receptor, primary screen, HEK293 cells, Fluo-4 calcium flux. B-score at 10 µM. AID 588627, 2011. Mas-related G-protein coupled receptor member X1 (Homo sapiens), Q96LB2. Fluo-4 calcium fluorescence, agonist mode; stronger effect = higher value. hit rate 0.44% among 310,000;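 active = calcium response B-score plate-corrected fluorescence ratio at least 3 library SD, with starting fluorescence B-score inside 5 SD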
# Target sequence (Q96LB2 whole entry, looked up): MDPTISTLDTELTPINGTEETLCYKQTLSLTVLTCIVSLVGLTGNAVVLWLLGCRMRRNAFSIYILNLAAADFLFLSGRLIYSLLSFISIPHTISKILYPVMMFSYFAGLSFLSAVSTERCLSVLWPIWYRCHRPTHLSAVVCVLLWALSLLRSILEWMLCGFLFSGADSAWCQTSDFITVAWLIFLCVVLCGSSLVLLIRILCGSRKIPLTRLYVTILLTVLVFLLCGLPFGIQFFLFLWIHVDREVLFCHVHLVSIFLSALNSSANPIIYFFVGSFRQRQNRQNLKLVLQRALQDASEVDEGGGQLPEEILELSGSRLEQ
#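 Test system: HEK293 cells stably expressing human MrgX1 receptor; Input: fifteen thousand cells per well; Dosing: compound delivered in addition one of three; Schedule: overnight seeding, then 1 h dark dye loading; Technique: Fluo-4 NW calcium fluorescence; Measure: B-scored fluorescence response ratio; Controls: positive and negative controls per plate.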
# MrgX1 allo act: positive allosteric modulators of MrgX1, primary screen, HEK293 cells, Fluo-4 calcium flux | Mas-related G-protein coupled receptor member X1 (Homo sapiens), Q96LB2 | B-score at 10 µM | hit rate 0.63% among 310,000 | FDSS; stronger effect = higher value;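 active = plate-corrected calcium response at least 3 library SD above typical, normal starting fluorescence, not activating the receptor alone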;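 also: compound read alongside a low EC10 to EC30 dose of BAM8-22 agonist; peak minus trough fluorescence over baseline measured at the second addition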
# MrgX1 antag: antagonists of human MrgX1 receptor, primary screen, HEK293 cells, Fluo-4 calcium flux; hit rate 1.3% among 310,000; AID 588676, 2011; B-score at 10 µM; BAM8-22 antagonism; stronger effect = lower value; Mas-related G-protein coupled receptor member X1 (Homo sapiens), Q96LB2;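 active = calcium-response B-score plate-corrected more than 3 library SD below zero, starting fluorescence within 5 deviations, no agonist response on first addition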;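 also: peak minus trough fluorescence over baseline after final BAM8-22 challenge near maximal dose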
# RGS4 inh valid: enhanced carbachol calcium response, M3R/RGS4 cells, RGS4 inhibitor project, cell-based, validation screen, HEK293 M3R/RGS4, calcium flux; shares compounds with RGS4 inh; carbachol calcium Fluo-4 fluorescence; carbachol added at its EC20; 0 = buffer wells, 100 = carbachol control; calcium response, % at 10 µM; hit rate 65% among 1,700; AID 492999, 2010;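 active = duplicate-averaged calcium response above the buffer-only control mean plus 5 SD of those controls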;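 also: integrated fluorescence ratio F max minus min over baseline F0; higher response in RGS4-induced cells means RGS4 inhibition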
# M3R Ca ctr: carbachol calcium response in non-induced M3R cells, confirmation, counter-screen for RGS4 inhibitor project, cell-based, HEK293 M3R; carbachol calcium Fluo-4; submaximal (EC20) carbachol stimulus; buffer wells 0%, carbachol control wells 100%; activity (percent), % at 10 µM; hit rate 20% among 1,900; shares compounds with RGS4 inh; call rule not given here;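 also: RGS4 induction absent so cells express M3R without RGS4; higher means more calcium signal and flags a non-specific hit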
# RGS4 inh ctr2: signal in non-induced cells without carbachol, RGS4 inhibitor counter-screen | hit rate 22% among 1,900 | calcium response (agonist-mode artifact), % at 10 µM | shares compounds with RGS4 inh | HEK293 M3R/RGS4 non-induced, Fluo-4 calcium, no carbachol; normalised: buffer wells 0%, carbachol wells 100%;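 active = duplicate-averaged calcium rise in uninduced cells above buffer wells' mean plus 5 SD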
# The depositor's hits bear a star; i = inactive; / = no result shown. Sampled rows, rich in hits. Any-hit rate of the full collection: about 3.5%.
SMILES,RGS4 inh,RGS4 pot,MrgX1 agonist,MrgX1 allo act,MrgX1 antag,RGS4 inh valid,M3R Ca ctr,RGS4 inh ctr2
Cc1ccccc1OCc1nnc(SCC(=O)Nc2ccc3c(c2)oc2ccccc23)n1C,5.1*,i,i,i,i,14.5%*,i,i
O=C1Nc2ccccc2N(O)N1c1ccc(Cl)cc1,i,i,i,i,i,/,/,/
CCOC(=O)/C=C/C(=O)OCC(=O)N1CCN(C(=O)c2ccco2)CC1,5.72*,i,i,i,i,18.0%*,i,i
O=S(=O)(c1cc(Cl)c(Cl)cc1Cl)N1CCN2CCCC2C1 (stereo unspecified),i,i,i,i,i,/,/,/
COc1cccc(/C=C/c2[nH]c(=O)[nH]c(=O)c2[N+](=O)[O-])c1O,5.26*,i,i,i,i,17.0%*,i,i
COc1ccc(NC(=O)c2nc[nH]c2C(=O)N[C@H](C)c2ccccc2)cc1,7.64*,i,i,i,i,17.5%*,i,i
CC(NC(=O)c1ccccc1)C(=O)N/N=C/c1ccco1 (stereo unspecified),i,i,i,i,i,/,/,/
CCOC(=O)/C(C#N)=C\c1cn(C)c2ccccc12,i,i,i,i,i,/,/,/
O=C(NC1CCCCC1)C(c1ccc(Cl)cc1)N(C(=O)c1ccccn1)c1cccnc1 (stereo unspecified),i,i,i,i,i,/,/,/
Cc1noc(NS(=O)(=O)c2ccc(N/C=C\C(=O)c3cccc4ccccc34)cc2)c1C,5.92*,i,i,i,i,i,i,i
O=C1c2cccc3c([N+](=O)[O-])c(O)cc(c23)C(=O)N1Nc1ccccc1,6.3*,i,i,i,i,11.5%*,i,i
Cc1ccccc1-c1nc(CN2CCC(C(=O)NCc3cccs3)CC2)c(C)o1,i,i,i,i,i,/,/,/
COc1cc(NC(=O)CN2C(=O)NC(c3ccccc3)(c3ccccc3)C2=O)c(C)cc1[N+](=O)[O-],i,i,i,i,i,/,/,/
CN(C)N1C(N)=C(C#N)C(c2ccc3c(c2)OCO3)C2=C1CCCC2=O (stereo unspecified),i,i,i,i,i,/,/,/
O=S(=O)(Cc1ccccc1)c1cnc2ccccc2n1,i,i,i,i,i,/,/,/
Oc1ccc(Nc2nc(-c3ccc(O)cc3)cs2)cc1,i,i,i,i,i,i,i,i
O=C(O)c1cccc(CN2C(=O)S/C(=C/c3cccc([N+](=O)[O-])c3)C2=O)c1,26.4*,i,i,i,i,62.5%*,73.0%*,i
COC(=O)c1cc(NC(=O)Nc2ccccc2)ccc1Cl,i,i,i,i,i,/,/,/
COc1ccc(C(=O)NCc2nnc(SCC(=O)N3CCCC3)o2)cc1,i,i,i,i,i,/,/,/
CCSc1nnc(NC(=O)COc2ccccc2)s1,i,i,i,i,i,/,/,/
COc1ccc(/C=C2\Oc3cc(OCC(=O)N4CCC(C(=O)O)CC4)ccc3C2=O)c(OC)c1,i,i,i,i,i,/,/,/
Cc1c(CC(=O)O)c(=O)oc2c(C)c(OCc3ccccc3)ccc12,i,i,i,i,i,/,/,/
CCCOc1ccc(-c2c(C(=O)N/N=C/c3ccc(C)cc3)nnn2-c2nonc2N)cc1,i,i,i,i,i,/,39.0%*,i
C[C@]12C(=O)N(c3ccc(Cl)cc3)C(=O)N1[C@H]1c3ccccc3OC[C@@H]1[C@H]2c1ccccc1,i,i,i,i,i,i,i,i
CN(C)/N=C/C=C1\CCC/C(=C\c2ccc(F)c(F)c2)C1=O,23*,i,i,i,i,8.5%*,i,i
SMILES,RGS4 inh,RGS4 pot,MrgX1 agonist,MrgX1 allo act,MrgX1 antag,RGS4 inh valid,M3R Ca ctr,RGS4 inh ctr2
Cc1ccc(C(=O)N/N=C\c2ccc(OC(=O)c3cccc(F)c3)cc2)cn1,i,i,i,i,i,/,/,/
C/C(=N\N=C(/N)SC1CC(=O)N(c2ccc(Cl)c(Cl)c2)C1=O)c1cccs1 (stereo unspecified),6.36*,i,i,i,i,5.5%*,i,i
CCCn1c(C(CO)Nc2nc(-c3cccc(Br)c3)cs2)nc2ccccc21 (stereo unspecified),10.5*,i,i,i,i,32.5%*,i,i
Cc1ccc(C(=O)N/C(=C\c2ccc(Br)cc2)c2nc(=S)[nH][nH]2)cc1,i,i,i,i,i,/,i,11.0%*
O=C(/C=C/c1ccc(F)cc1)NC(Cc1c[nH]c2ccccc12)C(=O)O (stereo unspecified),i,i,i,i,i,/,/,/
COc1ccccc1CN=C1NC(=O)C(CC(=O)Nc2ccc(OC)c(OC)c2)S1 (stereo unspecified),5.64*,i,i,i,i,8.5%*,i,i
CCC(Cc1c(I)cc(I)c(N)c1I)C(=O)O (stereo unspecified),/,/,i,i,i,/,/,/
Cn1ccnc1Sc1cc(NCCCO)c([N+](=O)[O-])c2nonc12,17.5*,i,i,i,i,49.5%*,i,i
Nc1nn2cc(-c3ccccc3)nc2c2ccccc12,i,i,i,i,i,/,i,i
Cn1nc(C(=O)NCCc2ccc(S(N)(=O)=O)cc2)c2ccccc2c1=O,i,i,i,i,i,/,/,/
COc1ccc(CN2CCc3ccccc3C2)cc1Br,i,i,i,i,i,/,/,/
O=c1[nH]c2ccc(Br)cc2c(-c2ccccc2)c1CN1CCOCC1,7.52*,i,i,i,i,19.0%*,48.5%*,i
CC(C)N(CC#CCC(O)(c1ccccc1)c1ccccc1)C(C)C,i,i,i,i,i,/,/,/
